Compounds with a hit are over-represented: about 1.7% of the library has one in this group of screens.
DNMT1 inh – blocks human DNA methyltransferase DNMT1 | P26358 | inhibition (reported as % activation of signal), % at 10 µM | DNMT1 molecular beacon, Hinp1I cleavage, fluorescence | 0.83% of 360,000 active; in the data active means inhibition above about 50%
SUMO1 PPI mod – alters human SUMO1 binding to SIM partners | SUMO1 binding to a labelled peptide, TR-FRET, 1 h | inhibition, % at 20 µM | 0.33% of 360,000 active; in the data active means inhibition above about 37%
LMPTP block – LMPTP (human) inhibition; 0.22% of 360,000 active; P24666; inhibition, % at 20 µM; recombinant LMPTP-A, OMFP fluorogenic substrate, fluorescence intensity;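 active means compounds that cut the enzyme signal by at least half of the control window in the single-dose screen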;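 further: plate controls were DMSO wells with enzyme plus substrate for no effect and substrate without enzyme for full effect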
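Assay system: LMPTP-A phosphatase enzyme | Input: 0.625 nM enzyme | Also added: Fluorogenic phosphatase substrate OMFP at 400 µM final | Compound dosing: One test concentration per compound, 20 µM, with 3% DMSO overall | Schedule: 50 min enzyme reaction at room temperature, protected from light | Signal: Fluorescence intensity | Benchmarks: no-enzyme and uninhibited controls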
STEP block – STEP (human) phosphatase inhibition; 0.25% of 360,000 active; P54829; inhibition, % at 20 µM; AID 588621; recombinant STEP, OMFP fluorogenic substrate, fluorescence;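 active means inhibition at 20 µM, scaled per plate between control wells, above about 37%, limit read from the data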;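 further: 0% = DMSO with enzyme and substrate and 100% = substrate only without enzyme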
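System: STEP (striatal-enriched tyrosine phosphatase) enzyme, cell-free; medium: Bis-Tris pH 6.0 buffer with DTT, detergent; dosing: 20 µM, 1% DMSO; times: reaction 20 min, ambient temperature; detection: fluorescence, 480/540 nm; read-out basis: normalized % inhibition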
Scp-1 inhibitor – Scp-1 (human) phosphatase inhibition | Q9GZU7 | Recombinant Scp1, phosphopeptide, malachite green phosphate absorbance | inhibition, % at 20 µM | 0.88% of 340,000 active;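 active means inhibition above about 50% at 20 µM, limit read from the data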;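 further: plate controls were DMSO wells with enzyme for no effect and wells lacking enzyme for full effect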
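Test system: SCP-1 phosphatase catalytic domain, residues 76-261 | Compound dosing: One concentration, 20 µM, with 1.0% DMSO | Schedule: 45 min room-temperature reaction, 5 min colour, 30 min stabiliser | Detection: Absorbance at 630 nm | Read-out basis: % inhibition of SCP-1 phosphate liberation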
Beacon interf DR – beacon fluorescence artifact, dose response counter-screen. shares compounds with DNMT1 inh. IC50, µM. molecular beacon fluorescence, spectral interference counter-screen. 200 tested, under 10 active; call rule not given here
DNMT1 confirm – confirmation of human DNMT1 inhibitors. shares compounds with DNMT1 inh. DNMT1 molecular beacon HinP1I cleavage, fluorescence. inhibition, % at 10 µM. 8% of 2,300 active;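 active means average inhibition of at least 30% in the single-concentration confirmation test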
DNMT1 interf – shows spectral interference in the DNMT1 beacon assay | shares compounds with DNMT1 inh | DNMT1 molecular beacon spectral interference counterscreen, fluorescence 485/520 | activation (fluorescence interference), % at 10 µM | 1% of 2,300 active;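 active means activation of at least 30% at 10 µM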;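 further: DNMT1 catalytic domain with a HinP1I cleavage step and a FAM/dabcyl DNA beacon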
* = called active by the depositor; . = no result shown.

SMILES	DNMT1 inh	SUMO1 PPI mod	LMPTP block	STEP block	Scp-1 inhibitor	DNMT1 confirm	DNMT1 interf	others
CC(=O)c1c(C)[nH]c(C(=O)CSc2ncnc3sc(-c4ccccc4)cc23)c1C	53*	-1	1	1	-4	0	1
Cc1ccc(S(=O)(=O)N2CCC(C(=O)Nc3ccccc3N3CCCC3)CC2)cc1C	1	4	2	4	-2	.	.
O=C(N/N=C/c1cccc(F)c1)c1cc(-c2ccco2)nc2ccccc12	97*	22	56*	16	81*	68*	2	Beacon interf DR=>99
CSC1=NSC2=NC(=O)/C(=C/c3coc4ccccc4c3=O)C(=N)N12	-6	5	-1	-80	-11	.	.
Cc1cccc(NC(=O)c2nc[nH]c2C(=O)NCCCNC(=O)c2[nH]cnc2C(=O)Nc2cccc(C)c2)c1	73*	6	2	5	0	2	0
CC(C)=CCn1c2ccc(NC(=O)NCc3ccc(F)cc3)cc2c(=O)n1C	-3	-2	0	2	.	.	.
CC[C@]1(C(=O)OC)[C@H]2C(=O)N(Cc3ccccc3)C(=O)[C@H]2[C@H]2CN(C)C(=NC)N21	5	0	-2	-4	4	.	.
NC(=O)CC(NC(=O)Cc1cccc2ccccc12)c1ccc(NC2CCCCCCC2)c([N+](=O)[O-])c1 (stereo unspecified)	60*	0	1	3	0	1	6
Cc1sc2nc3c(SC(C)C(=O)O)cc(C(=O)c4ccccc4O)cn3c(=O)c2c1C (stereo unspecified)	-5	18	2	8	-9	.	.
CCC(NC(=O)C1CCCC1)c1ccccc1 (stereo unspecified)	-3	0	-2	-1	7	.	.
O=C(COC(=O)C1CC(=O)N(Cc2ccco2)C1)c1ccc(OC(=O)c2ccco2)cc1 (stereo unspecified)	76*	25	18	10	81*	5	3
CCN(CC)S(=O)(=O)c1cc(NS(=O)(=O)c2ccccc2)ccc1C	75*	1	2	0	-2	4	4
CCCOc1cc(N(CC)CC)ccc1/C=C(/C#N)c1nc2ccc(C)cc2[nH]1	-1	-59	9	-33	-8	.	.
CSCCC(NC(=O)c1cccc([N+](=O)[O-])c1)c1nc2ccccc2[nH]1 (stereo unspecified)	-6	-28	0	0	-9	.	.
COc1ccc(C(C)NC(=O)CC23CC4CC(CC(C4)C2)C3)cc1 (stereo unspecified)	-3	-1	0	-1	-6	.	.
CN(CC(=O)Nc1cccc(F)c1)C(=O)c1cc(-c2ccco2)nc2ccccc12	87*	11	34	16	83*	9	0
COc1ccc2ccccc2c1C(O)c1nccn1C (stereo unspecified)	62*	-19	-1	-20	-14	0	2
CC(C)COc1ccc(-c2nn(-c3ccccc3)cc2/C=C2/SC(=S)N(CC(=O)O)C2=O)cc1	65*	21	38	9	11	67*	-9	Beacon interf DR=>99
Cc1cc(NC(=O)CSc2nc3sc4c(c3c(=O)n2C)CCCC4)no1	56*	2	0	0	3	3	-10
Cc1c(C(=O)NC2CCS(=O)(=O)C2)oc2ccccc12 (stereo unspecified)	1	1	0	-5	-2	.	.
COc1ccc2c(c1)c1c(c(=O)n(-c3ccc(C)cc3)c(=O)n1CC(=O)NCC1CCCO1)n2C (stereo unspecified)	98*	-17	0	-1	.	2	2
Cc1ccc(NC(=O)CN2C(=O)S/C(=C\c3cc(C)n(-c4ccc(C(=O)O)cc4)c3C)C2=O)cc1	-10	-6	3	4	-9	.	.
Cc1nc2ccccc2n1CC(=O)NN	74*	21	0	0	-8	1	4
CSCCC(=O)N1CC[C@@H](N2CCN(c3ccccc3F)CC2)[C@H](O)C1	-1	1	-1	-2	-8	.	.
NS(=O)(=O)c1ccc(NC(=O)COC(=O)c2ccc([N+](=O)[O-])s2)cc1	70*	10	0	-2	-4	70*	-2	Beacon interf DR=>99
O=C1CC(N2CCN(S(=O)(=O)c3ccccc3F)CC2)C(=O)N1c1ccccc1F (stereo unspecified)	-3	-3	-1	0	-2	.	.

Screening data deposited in PubChem by Sanford-Burnham Center for Chemical Genomics.
